We go through six molecules from ChEMBL document CHEMBL1135577, “Synthesis and biological evaluation of structurally highly modified analogues of the antimitotic natural product curacin A” (J Med Chem, 2002).

A word on the GI50: it is the concentration giving 50% growth inhibition. A high value points to lower sensitivity of the cells. Broadly, the IC50 is the point on the concentration scale where inhibition reaches its midpoint. A higher IC50 goes with weaker potency. The term inhibition denotes the share of the control response that was lost under treatment. Lower therefore signals little suppression.

The structures appear in SMILES notation.

Assay [1] can be described thus: Average growth inhibition activity in analogy of ca. Type of assay: functional. The procedure, abridged:
(§1)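 Cultured human tumor cells were seeded at 500-2000 cells/well, allowed to attach for 48 h, then exposed continuously for 48 h to DMSO vehicle or agent at five concentrations (e.g., 50-0.08 μM, 10-0.016 μM or 1-0.0016 μM series), each in quadruplicate. A time-zero plate was included. Cell number was read by MTS/phenazine methanesulfonate at A490-A630. Values are means (N = 4 over 10 concentrations) ± SD.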

In assay [2] the test system is A2780. Description: Inhibition of tubulin polymerization in analogy of ca. Type of assay: functional, cell-based. The conditions noted are these: Homo sapiens. The procedure, abridged:
(§2)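 Tubulin (10 μM final, 1 mg/mL) was preincubated with agent in DMSO (4% v/v final) and 0.8 M monosodium glutamate for 15 min at 30 °C, then cooled to 0 °C and GTP (0.4 mM final) added. Turbidity at 350 nm was followed for 20 min at 30 °C. […] Values are averages of two determinations.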

The test system of assay [3] is A2780. Description: Compound was tested for 50% Growth Inhibitory concentration by using A2780 cell lines. The conditions noted are these: Homo sapiens.
Assay [4] relates to PC-3. Description: Compound was tested for 50% growth inhibitory concentration by using human prostate carcinoma cell lines (PC -3). Type of assay: functional. The procedure, abridged: as §1
Assay [5] has as its system A2780. Kind of assay: Compound was tested for Tubulin polymerization inhibition by using human ovarian carcinoma cell lines. The assay is classed as functional. The procedure, abridged:
as §2

Assay [6] deals with MDA-MB-231. Kind of assay: Compound was tested for 50% Growth Inhibitory concentration by using MDA-MB-231 cell lines. Type of assay: functional. The conditions noted are these: Homo sapiens. In short, it runs like this:
as §1

Assay [7] relates to 2008. Description: Compound was tested for 50% growth inhibitory concentration by using human ovarian carcinoma cell lines (2008). Type of assay: functional. In short, it runs like this: as §1
In assay [8] the test system is A2780. Description: Compound tested for colchicine Binding Inhibition by using human ovarian carcinoma cell line (at 5 uM ). Type of assay: functional. In short, it runs like this:
(§3)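 [3H]colchicine (5 μM) was incubated with 1 μM tubulin and agent (1-250 μM) or DMSO vehicle (5% v/v) at 30 °C for 15 min or 37 °C for 10 min, in 1 M monosodium glutamate, 0.1 M glucose-1-phosphate, 1 mM MgCl2, 1 mM GTP and 0.5 mg/mL BSA. Samples were filtered through DEAE-cellulose and counted by scintillation. Values are means (N = 9 over four concentrations) ± SD.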

Assay [9] concerns MDA-MB-231. Description: Compound was tested for 50% Growth Inhibitory concentration by using MDA - MB231 human breast carcinoma cell lines. The assay is classed as functional. The procedure, abridged: (§4)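 Cells (500–2000/well) attached and grew for 48 h, then received DMSO vehicle or agent at five-point 5-fold dilutions (from 50, 10 or 1 μM top) for 48 h, continuous exposure. A time-zero plate was included, and each concentration was run in quadruplicate. Cell number was read by MTS/phenazine methanesulfonate, A490 minus A630. Values are means (N = 4 over 10 concentrations) ± SD.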

The subject of assay [10] is A2780. Description: Percent of Tubulin polymerization inhibition by using human ovarian cancer cell lines at a concentration of 5 uM. Type of assay: functional. The procedure, abridged: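 Purified tubulin (10 μM final, 1 mg/mL) was preincubated 15 min at 30 °C with agent in DMSO (4% v/v final) and 0.8 M monosodium glutamate. Samples were chilled to 0 °C, and GTP was added (0.4 mM final). Turbidity at 350 nm was followed for 20 min after a rapid rise to 30 °C. Inhibition was scaled between vehicle without GTP (100%) and GTP plus vehicle (0%). Values are averages of two determinations.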

For assay [11], the target named is Tubulin (Bos taurus). Kind of assay: Inhibition of tubulin polymerization of purified bovine brain tubulin.
Assay [12] concerns PC-3. Description: 50% Growth inhibitory concentration by using PC -3 human prostate carcinoma cell lines (48h continuous exposure). The conditions noted are these: PC-3, 48 h. The assay is classed as functional. The procedure, abridged: as §1
Assay [13] has as its system 2008. Kind of assay: 50% Growth inhibitory concentration( GI 50 ) by using 2008 human ovarian carcinoma cell lines. The assay is classed as functional. In short, it runs like this: as §1
Assay [14] relates to A2780. Kind of assay: Compound tested for colchicine Binding Inhibition by using human ovarian cancer cell line (at 5 uM ). The assay is classed as functional. The procedure, abridged:
(§5)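 [3H]-colchicine (5 μM, 2.3 TBq/mmol) and test agent (1–250 μM) or DMSO vehicle (5% v/v) were incubated with 1 μM purified tubulin at 30 °C for 15 min. The medium held 1 M monosodium glutamate, 0.1 M glucose-1-phosphate, 1 mM MgCl2, 1 mM GTP and 0.5 mg/mL BSA. Samples were filtered through DEAE-cellulose stacks, and […] was counted by scintillation. Values are means (N = 9 over four concentrations) ± SD.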

Assay [15] has as its system A2780. Kind of assay: Colchicine Binding Inhibition ( CBI ) by using human ovarian cancer cell lines at 5 uM, (values are mean of 9 over 4 concentrations +/- SD). Type of assay: functional. In short, it runs like this: as §5
The subject of assay [16] is MCF7. Kind of assay: Compound was tested for 50% Growth Inhibitory concentration against MCF-7 cell lines. Type of assay: functional. The conditions noted are these: Homo sapiens. The procedure, abridged: as §4
Assay [17] concerns the target Tubulin (Bos taurus). Kind of assay: Ability to inhibit the GTP/glutamate-induced polymerization of tubulin.
In assay [18] the test system is A2780. Description: Compound was tested for colchicine Binding Inhibition by using human ovarian carcinoma cell line (at 5 uM ). Type of assay: functional. In short, it runs like this: as §3
Assay [19] has as its system A2780. Description: Compound was tested for colchicine binding inhibition by using human ovarian carcinoma cell line (at 5 uM ). The assay is classed as functional. The procedure, abridged:
as §3

Molecule `COc1cc(/C=C\CC/C=C/C=C(\C)CCC(O)c2cc3ccccc3o2)cc(OC)c1OC` (configuration not stated) showed a GI50 in [1] of 250 nM. The IC50 in [2] came out at 1000 nM.
On to `COC[C@H]1C[C@H]1C1=NC(COC/C=C(\C)CC/C=C(\C)CCC=C(C)C)CS1` (some centres not stated), for which, in assay [3], the 50% growth inhibitory concentration (GI50) is more than 25000 nM.
On to `COc1cc(COCCC/C=C/C=C(\C)CCC(O)c2cccs2)cc(OC)c1OC` (configuration not stated), for which the GI50 in assay [4] was 18000 nM; in [6] it was more than 50000 nM; in assay [7], 15000 nM. In addition, the TPI in assay [5] is given as 7%. In assay [8], this molecule registered an inhibition at 5 µM of less than 10%.
As to `C=CC[C@@H](CC/C(C)=C/C=C/CC/C=C\[C@@H]1CSC([C@@H]2C[C@@H]2C)=N1)OC` [CURACIN A], the GI50 worked out at 96 nM in assay [9], 50 nM in assay [12], 35 nM in assay [13] and 40 nM in assay [16]. The same molecule returned a TPI in assay [10] of 98%. In [11], this molecule displayed an IC50 of 720 nM. The inhibition at 5 µM in assay [14] was determined as 94%; in [15] it was 78%.
Turning to `COc1cc(/C=N\OC/C=C/C=C(\C)CCC(O)c2cccs2)cc(OC)c1OC` (configuration not stated), the results for the GI50 in assay [4], in assay [6] and in [7] were 250 nM, 120 nM and 240 nM, respectively. This molecule also returned a TPI in assay [5] of 100%. For the same molecule, in assay [17], the IC50 turned out to be 170 nM. The molecule also showed an inhibition at 5 µM in assay [18] of 48%.
`C=CC[C@@H](CC[C@@]1(C)C[C@@H]1[C@H]1C[C@@H]1CC/C=C\[C@@H]1COC([C@@H]2C[C@@H]2C)=N1)OC` came in with an inhibition at 5 µM in [19] of less than 10%. The GI50 in [4] was 49000 nM; in [6] it was 18000 nM; in assay [7], 18000 nM. Besides, the TPI in [5] was 59%.
